Experimental data: ChEMBL document CHEMBL1125597, “Potent inhibitory effect of a series of modified cyclodextrin sulfates (mCDS) on the replication of HIV-1 in vitro” (J Med Chem, 1991)

What was measured:
[1] = tested on: MT4; assay: Compound was evaluated for the anticoagulant activity; format: functional, Homo sapiens
How it was run: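 Zucker activated partial thromboplastin time (APTT) method; value is the concentration (µg/mL) giving 2-fold APTT. Median of 2 or 3 experiments.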

[2] = tested on: MOLT-4; assay: Suppressive effect on giant-cell formation against HIV-2GH-1 in MOLT-4 cells; format: functional, Homo sapiens
How it was run: (§1)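 Uninfected MOLT-4 mixed 1:1 with persistently infected MOLT-4 (HIV-1 LAV-1 or HIV-2 GH-1 carriers), 5×10^5 cells/mL total, cultured 24 h with compound. Viable cells counted by trypan blue exclusion; fusion index = 1 − cells in test well/cells in uninfected MOLT-4 control. Median of 2 or 3 experiments.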

[3] = tested on: MT4; assay: Compound was evaluated for the minimum concentration for appearance of MT-4 cell toxicity; format: functional, Homo sapiens
How it was run: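 MT-4 cells incubated 5 days with test compound (12 doses, 0.49–1000 µg/mL); lowest concentration at which toxicity appears, viable cells by trypan blue staining in mock-infected cultures. Median of 2 or 3 experiments.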

[4] = tested on: MOLT-4; assay: Suppressive effect on giant-cell formation against HIV-1LAV-1 in MOLT-4 cells; format: functional, Homo sapiens; how it was run: as §1
[5] = tested on: MT4; assay: The minimum concentration for complete inhibition (IC100) of HIV-1 strain KK-1AIDS from human induced CPE in MT-4 cells.; format: functional
How it was run: (§2)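 MT-4 cells infected 1 h with HIV-1 (LAV-1 or patient isolate KK-1 AIDS) at 0.001 TCID50 per cell, unbound virus washed off. Cultured 5 days with compound (12 doses, 0.49–1000 µg/mL); viable cells in infected and mock cultures by trypan blue. Minimum concentration fully preventing CPE; median of 2 or 3 experiments.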

[6] = tested on: MT4; assay: The minimum concentration for complete inhibition (IC100) of HIV-1 strain LAV-1 from human induced CPE in MT-4 cells.; format: functional; how it was run: as §2

With `COc1ccc(NCC2O[C@@H]3O[C@@H]4C(CNc5ccc(OC)cc5)O[C@@H](O[C@@H]5C(CNc6ccc(OC)cc6)O[C@H](O[C@@H]6C(CNc7ccc(OC)cc7)O[C@H](O[C@@H]7C(CNc8ccc(OC)cc8)O[C@H](O[C@@H]8C(CNc9ccc(OC)cc9)O[C@H](O[C@@H]9C(CNc%10ccc(OC)cc%10)O[C@H](O[C@H]2C(O)C3OS(=O)(=O)[O-])C(OS(=O)(=O)[O-])C9OS(=O)(=O)[O-])C(OS(=O)(=O)[O-])C8OS(=O)(=O)[O-])C(OS(=O)(=O)[O-])C7O)C(OS(=O)(=O)[O-])C6OS(=O)(=O)[O-])C(OS(=O)(=O)[O-])C5OS(=O)(=O)[O-])C(OS(=O)(=O)[O-])C4OS(=O)(=O)[O-])cc1.[Na+].[Na+].[Na+].[Na+].[Na+].[Na+].[Na+].[Na+].[Na+].[Na+].[Na+].[Na+]` (stereo partly specified) the APTT [1] was 4.3 µg/mL, the Supressive effect [2] was 40.2 µg/mL and the Cytotoxicity [3] was >1000 µg/mL. For the same compound, the Supressive effect [4] was 5.5 µg/mL, the IC100 [5] was 31.2 µg/mL and the IC100 [6] was 0.98 µg/mL.
In the case of `O=[PH](O)OCC1O[C@H]2O[C@@H]3C(CO[PH](=O)O)O[C@H](O[C@@H]4C(CO[PH](=O)O)O[C@H](O[C@@H]5C(CO[PH](=O)O)O[C@H](O[C@@H]6C(CO[PH](=O)O)O[C@H](O[C@@H]7C(CO[PH](=O)O)O[C@H](O[C@@H]8C(CO[PH](=O)O)O[C@H](O[C@H]1C(O)C2O)C(O)C8Cl)C(O)C7Cl)C(O)C6O[PH](=O)O)C(O)C5Cl)C(O)C4Cl)C(O)C3Cl` (stereo partly specified) [CYCLODEXTRIN PHOSPHATE], the APTT [1] is reported as 47.2 µg/mL, the Cytotoxicity [3] is reported as >1000 µg/mL and the IC100 [5] is reported as 40 µg/mL. For the same compound, the IC100 [6] was 31.2 µg/mL.
`O=S(=O)([O-])OCC1O[C@@H]2O[C@@H]3C(COS(=O)(=O)[O-])O[C@H](O[C@@H]4C(COS(=O)(=O)[O-])O[C@@H](O[C@@H]5C(COS(=O)(=O)[O-])O[C@H](O[C@@H]6C(COS(=O)(=O)[O-])O[C@H](O[C@@H]7C(COS(=O)(=O)[O-])O[C@H](O[C@@H]8C(COS(=O)(=O)[O-])O[C@H](O[C@H]1C(O)C2OS(=O)(=O)[O-])C(OS(=O)(=O)[O-])C8O)C(OS(=O)(=O)[O-])C7O)C(OS(=O)(=O)[O-])C6O)C(OS(=O)(=O)[O-])C5O)C(OS(=O)(=O)[O-])C4O)C(OS(=O)(=O)[O-])C3O.[K+].[K+].[K+].[K+].[K+].[K+].[K+].[K+].[K+].[K+].[K+].[K+].[K+].[K+]` (stereo partly specified) [CYCLODEXTRIN SULFATE (CDS)] was tested, and the APTT [1] was 2.83 µg/mL, the Supressive effect [2] was 519 µg/mL and the Cytotoxicity [3] was >1000 µg/mL. It also gave a Supressive effect [4] of 60 µg/mL, an IC100 [5] of 125 µg/mL and an IC100 [6] of 31.2 µg/mL.
